According to ChEMBL document CHEMBL5506001 (J Med Chem, 2024):
≈ marks a conversion by molar mass, not a printed value. One block for each molecule: values may come before it. Calls of active or inactive are those of the source. No cut-off for these calls is given here.

How the values were obtained:
[1] = species on record: Bos taurus; assay: Activation of full-length myosin ATPase activity in bovine Cardiomyofibril in presence of CaCl2 and ATP by HTS assay; type: tissue-based
In short: (§1)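 Calcium-stimulated ATPase activity of cardiac myofibrils (bovine), slow skeletal myofibrils (bovine masseter), fast skeletal myofibrils (rabbit) or chicken gizzard smooth muscle myosin; 10-point dose response up to 40 μM.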

[2] = target: cGMP-inhibited 3',5'-cyclic phosphodiesterase 3A (Homo sapiens, UniProt Q14432); assay: Inhibition of PDE3A (unknown origin) using cAMP as substrate preincubated for 20 mins followed by substrate addition measured after 30 mins by HTS assay
cGMP-inhibited 3',5'-cyclic phosphodiesterase 3A, sequence (Q14432 whole entry): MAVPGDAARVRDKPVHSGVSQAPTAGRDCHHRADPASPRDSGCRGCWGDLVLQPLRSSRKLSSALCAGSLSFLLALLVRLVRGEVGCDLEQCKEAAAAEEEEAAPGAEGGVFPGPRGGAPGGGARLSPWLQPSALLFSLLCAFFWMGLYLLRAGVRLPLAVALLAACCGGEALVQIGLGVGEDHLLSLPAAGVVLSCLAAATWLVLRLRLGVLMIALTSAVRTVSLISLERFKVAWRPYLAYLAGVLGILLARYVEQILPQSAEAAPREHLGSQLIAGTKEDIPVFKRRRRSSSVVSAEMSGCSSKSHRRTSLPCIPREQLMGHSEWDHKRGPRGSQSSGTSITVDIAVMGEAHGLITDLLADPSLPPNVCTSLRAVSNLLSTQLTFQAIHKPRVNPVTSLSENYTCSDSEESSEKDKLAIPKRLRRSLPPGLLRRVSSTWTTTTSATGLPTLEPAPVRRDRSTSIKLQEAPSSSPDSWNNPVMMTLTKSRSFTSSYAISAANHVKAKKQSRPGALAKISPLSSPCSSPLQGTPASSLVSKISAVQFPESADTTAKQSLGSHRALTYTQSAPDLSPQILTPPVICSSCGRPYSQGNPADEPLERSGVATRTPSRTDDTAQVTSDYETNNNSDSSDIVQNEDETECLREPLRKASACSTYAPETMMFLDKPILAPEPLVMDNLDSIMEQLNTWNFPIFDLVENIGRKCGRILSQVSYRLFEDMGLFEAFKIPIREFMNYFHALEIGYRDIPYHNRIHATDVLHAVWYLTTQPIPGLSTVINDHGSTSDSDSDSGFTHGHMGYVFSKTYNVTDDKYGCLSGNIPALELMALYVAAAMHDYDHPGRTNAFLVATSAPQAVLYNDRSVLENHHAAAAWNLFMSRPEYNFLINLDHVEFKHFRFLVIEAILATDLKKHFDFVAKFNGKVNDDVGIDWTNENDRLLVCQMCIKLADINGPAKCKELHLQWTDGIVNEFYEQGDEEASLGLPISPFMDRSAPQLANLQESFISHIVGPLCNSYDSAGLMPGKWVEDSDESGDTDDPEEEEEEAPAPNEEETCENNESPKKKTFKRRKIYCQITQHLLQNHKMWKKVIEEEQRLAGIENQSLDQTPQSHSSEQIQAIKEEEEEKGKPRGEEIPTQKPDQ
In short: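 PDE3A preincubated with compound in 50 mM Tris, 5 mM MgCl₂, pH 7.5, for 20 min at room temperature. Then 0.2 µM cAMP substrate added for 30 min at room temperature, followed by a PDELight stop/detection mix.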

[3] = Clearance in Sprague-Dawley rat at 0.5 mg/kg,iv administered as bolus injection measured after 24 hrs by HPLC analysis; type: ADME, organism-based; settings: in vivo
In short: (§2)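 Male Sprague-Dawley rats given a single intravenous bolus; blood sampled from just before dosing to 24 h after; compound in blood or plasma measured by HPLC against a standard.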

[4] = Half life in Sprague-Dawley rat at 0.5 mg/kg,iv administered as bolus injection measured after 24 hrs by HPLC analysis; type: ADME, organism-based; settings: in vivo; in short: as §2
[5] = Volume of distribution in Sprague-Dawley rat at 0.5 mg/kg,iv administered as bolus injection measured after 24 hrs by HPLC analysis; type: ADME, organism-based; settings: in vivo; in short: as §2
[6] = Plasma protein binding in rat assessed as unbound fraction at 5 uM incubated for 6 hrs by equilibrium dialysis based HPLC analysis; type: ADME, cell-free
In short: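 Equilibrium dialysis: compound added at 5 μM to the buffer chamber, shaken against rat plasma for 6 h at 37 °C. Both chambers analysed by HPLC against standards; reported as % unbound.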

[7] = species on record: Bos taurus; assay: Activation of full-length myosin ATPase activity in bovine slow skeletal myofibrils in presence of CaCl2 and ATP by HTS assay; type: tissue-based; settings: filed as activator; in short: as §1
[8] = Solubility of compound at pH 6.8 incubated for 12 hrs by HPLC analysis; type: physicochemical; settings: buffer, pH 6.8, 12 h
In short: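 Agitated 12 h at room temperature in pH 6.8 monopotassium phosphate JP2 buffer, filtered, quantified by HPLC against a standard.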

[9] = species on record: Bos taurus; assay: Activation of full-length myosin ATPase activity in bovine Cardiomyofibril at 0.01 to 100 uM in presence of CaCl2 and ATP by HTS assay; type: tissue-based; settings: dose 0.01-100 µM
[10] = species on record: Bos taurus; assay: Activation of full-length myosin ATPase activity in bovine slow skeletal myofibrils at 0.01 to 100 uM in presence of CaCl2 and ATP by HTS assay; type: tissue-based; settings: dose 0.01-100 µM
[11] = test system: Cardiac muscle cell; assay: Induction of Sprague-Dawley rat Cardiomyocyte contractility assessed as increase in myocyte fractional shortening at 10 uM incubated for 5 mins by imaging analysis; type: functional, cell-based
[12] = test system: Cardiac muscle cell; assay: Induction of Sprague-Dawley rat Cardiomyocyte contractility by measuring myocyte relaxation velocity at 10 uM incubated for 5 mins by imaging analysis; type: functional
[13] = test system: Cardiac muscle cell; assay: Induction of Sprague-Dawley rat Cardiomyocyte contractility by measuring myocyte relaxation time at 10 uM incubated for 5 mins by imaging analysis; type: functional
[14] = test system: Cardiac muscle cell; assay: Induction of Sprague-Dawley rat Cardiomyocyte contractility assessed as increase in myocyte relaxation velocity at 10 uM incubated for 5 mins by imaging analysis relative to control; type: functional; parameters: scale not given: the % may be the effect or the level left
[15] = test system: Cardiac muscle cell; assay: Induction of Sprague-Dawley rat Cardiomyocyte contractility assessed as increase in myocyte relaxation time at 10 uM incubated for 5 mins by imaging analysis relative to control; type: functional; parameters: scale not given: the % may be the effect or the level left
[16] = species on record: Bos taurus; assay: Activation of Myosin S1 ATPase activity in bovine Cardiomyofibril at 40 uM in presence of bovine cardiac thin filament; type: tissue-based; settings: filed as activator
[17] = species on record: Oryctolagus cuniculus; assay: Activation of Myosin S1 ATPase activity in rabbit fast skeletal myofibrils at 40 uM in presence of bovine cardiac thin filament; type: tissue-based; settings: filed as activator
[18] = species on record: Oryctolagus cuniculus; settings: Fast skeletal myofibrils
[19] = species on record: Gallus gallus; settings: Gizzard
[20] = species on record: Gallus gallus; assay: Activation of full-length myosin ATPase activity in chicken Gizzard at 0.01 to 40 uM in presence of CaCl2 and ATP by HTS assay; settings: dose 0.01-40 µM
[21] = species on record: Oryctolagus cuniculus; assay: Activation of full-length myosin ATPase activity in rabbit fast skeletal myofibrils at 0.01 to 40 uM in presence of CaCl2 and ATP by HTS assay; settings: dose 0.01-40 µM

Compound: O=c1[nH]c(=O)c2cc(S(=O)(=O)Nc3ccc(N4CCCCCC4)cc3)ccc2[nH]1
EC40 ([1]; filed as activator): 1.1 µM
EC40 [7]: 1.7 µM
IC50 [2]: 2.3 µM
solubility [8]: 2.3 µM (≈ 0.953 µg/mL)
Activity [9]: inactive
Activity [10]: inactive
Activity [11]: Active
Activity [12]: 55.4 um/s
Time [13]: 0.308 s
Activity [14]: 23%
Activity [15]: 30%
Activity [16]: Active
Activity [17]: Active
EC40 [18]: > 39.2 µM
EC40 [19]: > 39.2 µM
Activity [20]: inactive
Activity [21]: inactive

Compound: O=c1[nH]c(=O)c2cc(S(=O)(=O)Nc3ccc(-c4ccccc4)cc3)ccc2[nH]1
EC40 ([1]; filed as activator): < 0.1 µM
EC40 [7]: < 0.1 µM
IC50 [2]: 4.6 µM
solubility [8]: 2.4 µM (≈ 0.944 µg/mL)
EC40 [18]: > 39.2 µM
EC40 [19]: > 39.2 µM

Compound: O=c1[nH]c(=O)c2cc(S(=O)(=O)Nc3ccccc3)ccc2[nH]1
EC40 [1]: > 39 µM

Compound: COc1cc2nc(C)[nH]c(=O)c2cc1S(=O)(=O)Nc1ccc(N2C[C@H](C)C[C@@H](C)C2)nc1
EC40 ([1]; filed as activator): 0.7 µM
IC50 [2]: > 40 µM
clearance [3]: 0.1 mL/min/kg
t1/2 [4]: 2.3 h
fraction unbound at 6 h, 5 µM [6]: 0.008

Compound: O=c1[nH]c2ccc(S(=O)(=O)Nc3ccc(-c4ccccc4)cc3)cc2[nH]1
EC40 ([1]; filed as activator): 5.5 µM
Activity [16]: Active
Activity [17]: Active

Compound: C[C@@H]1C[C@H](C)CN(c2ccc(NS(=O)(=O)c3ccc4c(c3)c(=O)[nH]c(=O)n4C)cn2)C1
EC40 ([1]; filed as activator): 11.1 µM

Compound: O=c1[nH]c(=O)c2cc(S(=O)(=O)Nc3cnc(-c4ccccc4)nc3)ccc2[nH]1
EC40 [1]: > 39 µM

Compound: C[C@H]1CCCN(c2ccc(NS(=O)(=O)c3ccc4c(c3)c(=O)[nH]c(=O)n4C)cn2)C1
EC40 [1]: > 33 µM

Compound: C[C@@H]1C[C@@H](C)CN(c2ccc(NS(=O)(=O)c3ccc4c(c3)c(=O)[nH]c(=O)n4C)cn2)C1
EC40 ([1]; filed as activator): 0.5 µM

Compound: CN(c1ccc(-c2ccccc2)cc1)S(=O)(=O)c1ccc2[nH]c(=O)[nH]c(=O)c2c1
EC40 [1]: > 39 µM

Compound: Cc1nc2ccc(S(=O)(=O)Nc3ccc(N4C[C@H](C)C[C@@H](C)C4)nc3)cc2c(=O)[nH]1
EC40 ([1]; filed as activator): 4.5 µM
IC50 [2]: > 40 µM

Results, then the molecule that gave them:

EC40 ([1]; filed as activator): 0.7 µM
IC50 [2]: > 40 µM
clearance [3]: 7.1 mL/min/kg
t1/2 [4]: 0.6 h
Vd [5]: 3.8 L/kg
fraction unbound at 6 h, 5 µM [6]: 0.037
Compound: Cc1nc2cc(OCCN3CCOCC3)c(S(=O)(=O)Nc3ccc(N4C[C@H](C)C[C@@H](C)C4)nc3)cc2c(=O)[nH]1

EC40 ([1]; filed as activator): 4.3 µM
Compound: C[C@@H]1CCCN(c2ccc(NS(=O)(=O)c3ccc4c(c3)c(=O)[nH]c(=O)n4C)cn2)C1

EC40 ([1]; filed as activator): 1.4 µM
IC50 [2]: > 40 µM
clearance [3]: 3.3 mL/min/kg
t1/2 [4]: 1.1 h
Vd [5]: 1.8 L/kg
fraction unbound at 6 h, 5 µM [6]: 0.012
Compound: CNc1cc2nc(C)[nH]c(=O)c2cc1S(=O)(=O)Nc1ccc(N2C[C@H](C)C[C@@H](C)C2)nc1

EC40 ([1]; filed as activator): 18 µM
Compound: O=c1[nH]c(=O)c2cc(S(=O)(=O)Nc3ccc(-c4ccccc4)cn3)ccc2[nH]1

EC40 ([1]; filed as activator): < 0.1 µM
IC50 [2]: 4.6 µM
Compound: Cn1c(=O)[nH]c(=O)c2cc(S(=O)(=O)Nc3ccc(-c4ccccc4)cc3)ccc21

EC40 [1]: > 30 µM
Compound: Cn1c(=O)[nH]c(=O)c2cc(S(=O)(=O)Nc3ccc(N4CCCCC4)nc3)ccc21

EC40 ([1]; filed as activator): 5.3 µM
Compound: O=c1[nH]c(=O)c2cc(S(=O)(=O)Nc3ccc(-c4ccccc4)nc3)ccc2[nH]1

EC40 ([1]; filed as activator): 21.9 µM
Compound: C[C@H]1C[C@H](C)CN(c2ccc(NS(=O)(=O)c3ccc4c(c3)c(=O)[nH]c(=O)n4C)cn2)C1
